# Measured values reported in ChEMBL document CHEMBL4339251, “Prenylated Bibenzyls from the Chinese Liverwort Radula constricta and Their Mitochondria-Derived Paraptotic Cytotoxic Activities” (J Nat Prod, 2019).
# Structures can show the parent of a compound that is named as a salt. Calls of active or inactive are those of the source. The calls are words filed in the database; no cut-off is given here.
# Columns and labels:
# Assay type in all cases: functional, cell-based
# SMMC-7721 = assay: Cytotoxicity in human SMMC7721 cells assessed as reduction in cell viability incubated for 48 hrs by MTT assay; details: SMMC-7721, 48 h
# How it was run: (§1)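 MTT viability. U251 and NCI-H1299 were grown in DMEM, the other lines in RPMI 1640, each with 10% FBS, penicillin and streptomycin, at 37 °C in 5% CO2. Cells were seeded in 96-well plates overnight and exposed to a range of concentrations. MTT (5 mg/mL) was added for 4 h, formazan was dissolved in DMSO and absorbance read at 570 nm. Three independent experiments.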
# A549 [1] = assay: Cytotoxicity in human A549 cells assessed as reduction in cell viability incubated for 48 hrs by MTT assay; details: A549, 48 h; how it was run: as §1
# KB = assay: Cytotoxicity in human KB cells assessed as reduction in cell viability incubated for 48 hrs by MTT assay; how it was run: as §1
# U-251 = assay: Cytotoxicity in human U251 cells assessed as reduction in cell viability incubated for 48 hrs by MTT assay; details: U-251, 48 h; how it was run: as §1
# SW-620 = assay: Cytotoxicity in human SW620 cells assessed as reduction in cell viability incubated for 48 hrs by MTT assay; details: SW-620, 48 h; how it was run: as §1
# HT-29 = assay: Cytotoxicity in human HT-29 cells assessed as reduction in cell viability incubated for 48 hrs by MTT assay; details: HT-29, 48 h; how it was run: as §1
# MCF7 = assay: Cytotoxicity in human MCF7 cells assessed as reduction in cell viability incubated for 48 hrs by MTT assay; details: MCF7, 48 h; how it was run: as §1
# NCI-H1299 = assay: Cytotoxicity in human NCI-H1299 cells assessed as reduction in cell viability incubated for 48 hrs by MTT assay; details: NCI-H1299, 48 h; how it was run: as §1
# HepG2 = assay: Cytotoxicity in human HepG2 cells assessed as reduction in cell viability incubated for 48 hrs by MTT assay; details: HepG2, 48 h
# How it was run: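 MTT viability. Cells were seeded in 96-well plates overnight and exposed to a range of concentrations. MTT (5 mg/mL) was added for 4 h, formazan was dissolved in DMSO and absorbance read at 570 nm. Three independent experiments.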
# A549 [2] = assay: Induction of cytoplasmic vacuolization in human A549 cells
Structure (SMILES),IC50 (SMMC-7721),IC50 (A549 [1]),IC50 (KB),IC50 (U-251),IC50 (SW-620),IC50 (HT-29),IC50 (MCF7),IC50 (NCI-H1299),IC50 (HepG2),Activity (A549 [2])
COC(=O)c1c(CCc2ccccc2)cc2c(c1O)CC(O)C(C)(C)O2 (racemic),> 40 µM,> 40 µM,> 40 µM,> 40 µM,> 40 µM,> 40 µM,> 40 µM,> 40 µM,> 40 µM,–
CC1(C)[C@@H]2c3c(CCc4ccccc4)cc(O)cc3O[C@]3(C)CC[C@H]1[C@H]23,13.5 µM,9.8 µM,16 µM,25.6 µM,10.4 µM,> 10 µM,20 µM,7.5 µM,13.1 µM,Active
COC(=O)c1c(CCc2ccccc2)cc2c(c1O)CC(C(C)(C)O)O2 (racemic),> 40 µM,> 40 µM,> 40 µM,> 40 µM,> 40 µM,> 40 µM,> 40 µM,> 40 µM,> 40 µM,–
COC(=O)c1c(CCc2ccccc2)cc(O)c2c1OC(C)(C)C(O)C2 (racemic),> 40 µM,> 40 µM,> 40 µM,> 40 µM,> 40 µM,> 40 µM,> 40 µM,> 40 µM,> 40 µM,–
O=C1C=Cc2c(O)cc(CCc3ccccc3O)cc2OC1,14.7 µM,> 40 µM,> 40 µM,21.7 µM,13.8 µM,> 40 µM,33.2 µM,> 40 µM,> 40 µM,–
C=C(C)[C@@H](O)CC/C(C)=C/Cc1c(O)cc(O)cc1CCc1ccccc1,29.5 µM,25.5 µM,17.2 µM,> 40 µM,19.7 µM,29 µM,28.9 µM,> 40 µM,22.2 µM,Active
C=C(C)[C@H]1CC[C@@]2(C)Oc3cc(O)cc(CCc4ccccc4)c3[C@@H]1[C@H]2O,28.4 µM,28 µM,38 µM,14.6 µM,21.3 µM,35.3 µM,37 µM,> 40 µM,31.6 µM,–
C=C(C)C(O)Cc1c(O)cc(CCc2ccccc2)c(C(=O)OC)c1O (racemic),9 µM,36.6 µM,> 40 µM,8.7 µM,22.2 µM,29.6 µM,37.9 µM,> 40 µM,34.9 µM,–
CC1=CCc2c(O)cc(CCc3ccccc3O)cc2OC1,40 µM,28.9 µM,> 40 µM,38.6 µM,> 40 µM,24.3 µM,> 40 µM,> 40 µM,28.2 µM,Active
CC1=CCc2c(O)cc(CCc3ccccc3)cc2OC1,> 40 µM,> 40 µM,> 40 µM,> 40 µM,> 40 µM,> 40 µM,> 40 µM,> 40 µM,> 40 µM,–
CC(C)=CCC[C@@]1(C)C=Cc2c(CCc3ccccc3)cc(O)cc2O1,24.8 µM,> 40 µM,28.1 µM,8.9 µM,18.5 µM,> 40 µM,> 40 µM,> 40 µM,35 µM,–
CC(C)=CCCC1(C)Oc2cc(O)cc(CCc3ccccc3)c2CC1O (racemic),> 40 µM,> 40 µM,> 40 µM,> 40 µM,> 40 µM,> 40 µM,> 40 µM,> 40 µM,> 40 µM,–
C=C(CCC=C(C)C)[C@H](O)Cc1c(O)cc(O)cc1CCc1ccccc1,15.8 µM,26 µM,16.8 µM,9.1 µM,15.2 µM,19.8 µM,18.7 µM,> 40 µM,20.4 µM,–
CC(C)=CCC/C(C)=C/Cc1c(O)cc(O)cc1CCc1ccccc1,24.5 µM,> 40 µM,25.7 µM,9.3 µM,25.6 µM,> 40 µM,> 40 µM,> 40 µM,36 µM,–
COc1cc(CCc2ccccc2)c2c(c1)OC(C)(C)CC2,> 40 µM,> 40 µM,> 40 µM,26.1 µM,> 40 µM,> 40 µM,> 40 µM,> 40 µM,> 40 µM,–
CC(C)(O)[C@H]1CC[C@@]2(C)Oc3cc(O)cc(CCc4ccccc4)c3[C@@H]1[C@H]2O,> 40 µM,> 40 µM,> 40 µM,> 40 µM,> 40 µM,> 40 µM,> 40 µM,> 40 µM,> 40 µM,–
CC1=CC(=O)c2c(O)cc(CCc3ccccc3O)cc2OC1,> 40 µM,> 40 µM,> 40 µM,> 40 µM,> 40 µM,> 40 µM,> 40 µM,> 40 µM,> 40 µM,–
COc1cccc2c1C(=O)c1c(O)c3c(c(O)c1C2=O)C[C@@](O)(C(=O)CO)C[C@@H]3O[C@H]1C[C@H](N)[C@H](O)[C@H](C)O1 [DOXORUBICIN HYDROCHLORIDE],0.8 µM,–,3.2 µM,2.9 µM,1.2 µM,3.8 µM,–,0.8 µM,–,–
CC(C)=CCCC(C)(O)CCc1c(O)cc(O)cc1CCc1ccccc1 (racemic),38.7 µM,> 40 µM,29.6 µM,36.7 µM,> 40 µM,> 40 µM,> 40 µM,> 40 µM,> 40 µM,–
CC1(C)CCc2c(CCc3ccccc3)cc(O)cc2O1,> 40 µM,> 40 µM,> 40 µM,> 40 µM,> 40 µM,> 40 µM,> 40 µM,> 40 µM,> 40 µM,Active
